CHO-K1 Ca ag: counter-screen for M1 agonists: effect in parental CHO-K1 cells; Fluo-8 calcium fluorescence; scaled to maximal ATP response, vehicle zero; activation, % at 3 µM; 0.48% of 360,000 active; AID 602248, 2012; in the data active = activation above about 15%;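 also: untransfected CHO-K1 host cells lacking M1 receptor as counterscreen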
CHRM5 agonist: human M5 muscarinic receptor agonists, primary screen, CHO-K1 cells, Fluo-8 calcium fluorescence | Muscarinic acetylcholine receptor M5 (Homo sapiens), P08912 | CHO-K1 hM5 cells; 0% DMSO wells, 100% maximal acetylcholine response | AID 624037, 2012 | activation, % at 3 µM | 0.19% of 360,000 active;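 active = activation above the run's mean over test compounds plus 3 SD, cut at about 23% in these data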;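 also: signal is peak over basal fluorescence ratio across the kinetic read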
Target sequence (P08912 whole entry, looked up): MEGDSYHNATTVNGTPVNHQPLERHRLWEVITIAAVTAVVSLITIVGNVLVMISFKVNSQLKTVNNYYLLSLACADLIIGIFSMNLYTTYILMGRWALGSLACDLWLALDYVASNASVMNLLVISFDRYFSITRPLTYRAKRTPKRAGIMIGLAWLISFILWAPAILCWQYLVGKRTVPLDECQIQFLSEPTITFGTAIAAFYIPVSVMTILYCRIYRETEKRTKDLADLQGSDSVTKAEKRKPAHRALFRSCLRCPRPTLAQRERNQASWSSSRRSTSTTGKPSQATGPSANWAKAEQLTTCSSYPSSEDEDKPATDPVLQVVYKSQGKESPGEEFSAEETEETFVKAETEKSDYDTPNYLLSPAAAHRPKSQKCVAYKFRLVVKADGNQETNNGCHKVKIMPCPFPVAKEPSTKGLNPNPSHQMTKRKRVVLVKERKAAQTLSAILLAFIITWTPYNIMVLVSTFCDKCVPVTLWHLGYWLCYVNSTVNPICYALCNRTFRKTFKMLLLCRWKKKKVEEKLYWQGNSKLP
CHO-K1 Ca antag: counter-screen for M1 antagonists: effect in parental CHO-K1 cells | ATP-induced calcium, Fluo-8 fluorescence | inhibition, % at 3 µM | 0.6% of 360,000 active;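 active = inhibition above a per-plate cutoff, the plate's mean sample inhibition plus 3 SD, cut at about 24% in these data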
M5 PAM: human M5 muscarinic receptor positive allosteric modulators, primary screen, CHO-K1 cells, Fluo-8 calcium fluorescence. activation, % at 3 µM. CHO-K1 hM5, ACh EC20 PAM; 0% = ACh EC20, 100% = ACh EC100. 0.3% of 360,000 active. AID 624038, 2012;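 active = activation above the run cutoff, the mean activation of all test compounds plus 3 SD, cut at about 18% in these data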
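system = human M5 receptor in CHO-K1 cells | reagent = EC20 acetylcholine as agonist stimulus | compound dosing = single-point, 3 µM nominal | incubation = Fluo-8 loading 80 min at 37 °C plus 30 min room temperature | detection = Fluo-8 calcium dye fluorescence, kinetic read | benchmarks = low control EC20 acetylcholine (0%), high control EC100 acetylcholine (100%)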
M5 antag: human M5 muscarinic receptor antagonists, primary screen, CHO cells, Fluo-8 calcium fluorescence | CHO-hM5 cells, ACh EC80 | inhibition, % at 3 µM | 0.59% of 360,000 active | AID 624040, 2012;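 active = inhibition above a per-plate cutoff, the mean of that plate's test compounds plus 3 SD, cut at about 27% in these data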
CHO-K1 Ca PAM: nonselective calcium activators in parental CHO-K1 cells, primary screen, counter-screen for M1 PAM project, cell-based, Fluo-8 calcium fluorescence, full deck, 1536-well | ATP EC20; 0% at ATP EC20, 100% at ATP max | activation, % at 3 µM | 0.02% of 360,000 active | AID 602247, 2012;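 active = activation above the run cutoff, the mean activation of all test compounds plus 3 SD, cut at about 40% in these data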;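 also: peak over basal fluorescence ratio in a 140 s read after ATP addition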
Hits are given with their value; 0 = inactive; - = no result shown. Only some compounds are listed: those with a hit (about 1.7% of all), similar ones and a draw of the others.

SMILES | CHO-K1 Ca ag | CHRM5 agonist | CHO-K1 Ca antag | M5 PAM | M5 antag | CHO-K1 Ca PAM
Cc1cccc(NC(=O)C2(c3ccc([N+](=O)[O-])cc3)CCCC2)c1 | 19.4 | 0 | 0 | 0 | 0 | 0
Cc1nc(C)c(C(=O)C2=C(O)C(=O)N(CCN(C)C)C2c2ccco2)s1 (stereo unspecified) | 0 | 0 | 0 | 0 | 0 | 0
CCCN(CCC)c1ncnc2c1cnn2-c1ccc(OC)cc1 | 0 | 0 | 0 | 0 | 0 | 0
Cc1ccc(N2CC(C(=O)Nc3ccccc3N3CCCC3)CC2=O)cc1 (stereo unspecified) | 0 | 0 | 0 | 0 | 0 | 0
CC(=O)Nc1cccc(N(C)S(C)(=O)=O)c1 | 0 | 0 | 0 | 0 | 0 | 0
COc1ccc(C(=O)OCC(=O)Nc2cccc(C(C)=O)c2)c(OC)c1OC | 16.2 | 0 | 0 | 0 | 0 | 0
COc1ccccc1NC(=O)c1cc(OC)c(OC)cc1[N+](=O)[O-] | 16 | 0 | 0 | 0 | 0 | 0
COC(=O)Cn1c(=O)c2c(nc3n2CCCN3CCc2ccc(OC)c(OC)c2)n(C)c1=O | 0 | 0 | 0 | 0 | 0 | 0
O=c1c2cc(C(F)(F)F)ccc2sn1-c1ccccc1 | 0 | 0 | 0 | 0 | 0 | 0
S=c1[nH]nc(-c2ccncc2)n1/N=C/C(Cl)=C\c1ccccc1 | 0 | 38 | 0 | 0 | 0 | 0
Cc1cccc(C)c1NC(=O)CN(C)C(=O)c1ccccc1Cc1ccccc1 | 0 | 0 | 0 | 0 | 0 | 0
CN(C)S(=O)(=O)c1cccc(C(=O)c2nccn2C)c1 | 0 | 0 | 0 | 0 | 0 | 0
Cc1cc(Cl)ccc1OCC(=O)Nc1ccncc1 | 0 | 0 | 0 | 0 | 33 | 0
C/C=C/c1ccc(OCC(=O)Nc2ccncc2)c(OC)c1 | 15 | 0 | 0 | 0 | 0 | 0
c1ccc(CNc2nc(NCc3ccccc3)c3sccc3n2)cc1 | 27.5 | 31.5 | 0 | 0 | 44.0 | 0
COc1ccc(-c2oc3cc(OC)c(O)c(OC)c3c(=O)c2OC)cc1O | 0 | 0 | 0 | 0 | 0 | 0
CCCCN1CC(N2CCN(Cc3ccccc3)CC2)CS1(=O)=O (stereo unspecified) | 0 | 0 | 0 | 0 | 0 | 0
N#Cc1c(-c2cccs2)cc(-c2cccs2)[nH]c1=O | 0 | 0 | 0 | 0 | 0 | 39.9
N#CCCN1CCN(CCC#N)c2ccccc21 | 0 | 0 | 0 | 0 | 0 | 0
NCCCn1c(C(=O)c2cc(Cl)c(N)c(Cl)c2)c2ccc(C(F)(F)F)cc2[n+]1[O-] | 0 | 0 | 0 | 19 | 0 | 0
O=C(COC(=O)c1ccc2c(c1)OCCO2)NCCc1ccc(F)cc1 | 0 | 0 | 0 | 0 | 0 | 0
CC(C)(C)NC(=O)C1(C)CCC(=O)N1CC(F)(F)F (stereo unspecified) | 0 | 0 | 24 | 0 | 0 | 0
CCOC(=O)c1c2n(c3c(NCc4ccccc4)ncnc13)CCCC2 | 0 | 0 | 24.4 | 0 | 0 | 0
S=C1NCN(Cc2ccco2)CN1 | 0 | 0 | 0 | 23 | 0 | 0
Cc1cc(C)nc(SCC(=O)Nc2ccnc3ccccc23)n1 | 0 | 0 | 0 | 0 | 35.4 | 0
SMILES | CHO-K1 Ca ag | CHRM5 agonist | CHO-K1 Ca antag | M5 PAM | M5 antag | CHO-K1 Ca PAM
O=C(c1ccccc1)N1CCSC1=S | 0 | 0 | 0 | 0 | 0 | 0
Cc1ccc(NS(=O)(=O)c2cc([N+](=O)[O-])ccc2NNC(=S)Nc2cccc(Cl)c2)c(C)c1 | 0 | 0 | 0 | 0 | 0 | 0
O=c1oc(-c2ccccc2F)nc2scc(-c3ccccc3)c12 | 0 | 0 | 0 | 0 | 0 | 0
O=C1NC[C@H](CCCCN2C[C@H](Cc3ccccc3)N(CC3CCCCC3)C(=O)C2=O)N(CCC2CCCCC2)C1=O | 0 | 0 | 0 | 0 | 0 | 0
CCOC(=O)C1=C(C)NC(=O)/C1=C\N(C)C | 0 | 0 | 28.2 | 0 | 0 | 0
CC(C)N(Cc1nc(-c2ccccc2)no1)C(=O)c1ccc([N+](=O)[O-])cc1 | 0 | 0 | 0 | 0 | 0 | 0
CCOc1ccc(NC(=O)C2CCCN(S(=O)(=O)c3ccc4c(c3)C(C)(C)C(=O)N4C)C2)cc1 (stereo unspecified) | 0 | 0 | 0 | 0 | 0 | 0
C/C(=N\Nc1ccccn1)c1ccc(OC(F)F)cc1 | 17 | 0 | 0 | 0 | 0 | 0
Cc1cccc(NC(=O)NNC(=O)c2c(Cl)c(C)nn2C)c1 | 0 | 0 | 0 | 0 | 0 | 0
O=C(NNc1ccc([N+](=O)[O-])cc1)c1ccccc1Cl | 0 | 0 | 0 | 0 | 0 | 0
O=C(Nc1ncnc2sc3c(c12)CCCCC3)c1ccco1 | 0 | 0 | 0 | 0 | 0 | 0
O=C1Nc2ccccc2-n2nnnc2C1N1CCN(c2ccc(C(F)(F)F)cc2[N+](=O)[O-])CC1 (stereo unspecified) | - | 24 | - | 0 | 0 | -
CCOC(=O)C1(Cc2ccc(Cl)cc2)CCN(C(C)Cc2ccc(O)c(OC)c2)CC1 (stereo unspecified) | 0 | 0 | 0 | 0 | 30 | 0
CC1CCN(CCOCCSc2ccc(Cl)cc2)CC1 | 0 | 0 | 27 | 0 | 0 | 0
CCN(C(=O)CSc1nnc(COc2ccccc2F)n1N)C1CCS(=O)(=O)C1 (stereo unspecified) | 0 | 0 | 0 | 0 | 0 | 0
NC(=O)COC(=O)c1ccc(S(=O)(=O)NCc2ccco2)cc1 | 0 | 0 | 0 | 0 | 0 | 0
COc1ccc(NC(=S)NNc2ccc([N+](=O)[O-])cc2S(=O)(=O)Nc2ccc(C)cc2C)cc1 | 0 | 0 | 0 | 0 | 34 | 0
NS(=O)(=O)c1ccc(NC(=O)Nc2ccc(Cl)cc2)cc1 | 0 | 0 | 28 | 0 | 0 | 0
O=S(=O)(c1ccccc1)N1CCC(Oc2ccc(-n3cnnn3)cc2)CC1 | 17.7 | 0 | 0 | 0 | 0 | 0
O=C(CN1CCCCC1)N1CCc2ccccc21 | 0 | 0 | 0 | 0 | 0 | 0
Cc1cc(C)c(OCC(=O)Nc2ccccc2N2CCOCC2)c(C)c1 | 17 | 28 | 0 | 0 | 0 | 0
Cc1ccc(S(=O)(=O)Oc2ccc(/C=C3\C(=N)N4N=C(S(C)(=O)=O)SC4=NC3=O)cc2)cc1 | 0 | 0 | 0 | 0 | 0 | 0
CCOC(=O)C1=NNC(C(=O)c2ccccc2)C1c1ccc(Cl)cc1 (stereo unspecified) | 0 | 0 | 0 | 0 | 0 | 0
COC(=O)c1cc(C(=O)OC)n(Cc2ccc(F)cc2)n1 | 0 | 0 | 0 | 0 | 0 | 0
CN1CCN(c2nc3c(c(=O)n(C)c(=O)n3C)n2CCSc2nnnn2-c2ccccc2)CC1 | 0 | 0 | 0 | 0 | 0 | 0
COc1ccc(C(=O)/C=C/c2cn(CC(O)CN3CCOCC3)c3ccccc23)cc1 (stereo unspecified) | 0 | 0 | 0 | 0 | 0 | 0
CC(NC(=O)c1ccccc1NC(=O)CN1CCc2ccccc2C1)c1ccccc1 (stereo unspecified) | 0 | 0 | 0 | 0 | 0 | 40.3

Screening data (PubChem BioAssay)
